Data set [1] in a line: Aqueous solubility of compound by HPLC analysis. The following applies: water. Format: physicochemical. Put shortly:
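Compound shaken in pure water or 50 mM phosphate buffer pH 7.4 at 20 °C, then centrifuged. Supernatant assayed by C18 HPLC (acetonitrile–water 60/40, 1.0 mL/min, 254 nm). Triplicate.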

Data set [2] concerns A549. Briefly: Antiproliferative activity against human A549 cells after 72 hrs by MTT assay. Format: functional, cell-based. The following applies: A549, 72 h. On the technique in general: Tetrazolium dyes change colour on reduction, which living cells bring about.
Data set [3] has as its system U-87 MG. Kind of data set: Antiproliferative activity against human U87MG cells after 72 hrs by MTT assay. It is filed as functional, cell-based, U-87MG ATCC. Put shortly:
(§1)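 Cells grown in RPMI 1640 with 10% FBS in 96-well plates overnight, then exposed to test agents in triplicate for 72 h. MTT (5 mg/mL stock) added for the last 4 h, formazan dissolved in DMSO, absorbance read at 570 nm. Inhibition = (1 − OD treated/OD control) × 100%.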

Data set [4] deals with K562. Kind of data set: Antiproliferative activity against human K562 cells after 72 hrs by MTT assay. It is filed as functional, cell-based. As to conditions: K562, 72 h. Put shortly:
as §1

Data set [5] in a line: Solubility of compound in phosphate buffer at pH 7.4 after 8 hrs by HPLC analysis. It is filed as physicochemical. Put shortly: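 Compound was shaken in 50 mM phosphate buffer (pH 7.4) at 20 °C, centrifuged, and the supernatant analysed by HPLC. Conditions were a C18 column, acetonitrile–water 60/40 (v/v) at 1.0 mL/min, with detection at 254 nm. Run in triplicate.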
In data set [6] the test system is HCT-116. Kind of data set: Antiproliferative activity against human HCT116 cells after 72 hrs by MTT assay. It is filed as functional, cell-based. The following applies: HCT-116, 72 h. Put shortly: as §1
Data set [7] is described as follows: Drug level in DMSO treated with (E)-3-Chloro-1-(3-(3,5,6-trimethylpyrazin-2-yl)acryloyl)-5,6-dihydropyridin-2(1H)-one at 5 mg up to 8 hrs in presence of methyl thioglycolate by 1H NMR analysis.
Data set [8] concerns A549. Briefly: Antiproliferative activity against human A549 cells after 72 hrs in presence of piperlongumine by MTT assay. Format: functional, cell-based. The following applies: A549, 72 h. In a few lines: as §1
Data set [9] relates to HCT-116. Briefly: Antiproliferative activity against human HCT116 cells after 72 hrs in presence of piperlongumine by MTT assay. It is filed as functional, cell-based. The following applies: HCT-116, 72 h. In a few lines: as §1
For data set [10], the system named is U-87 MG. Briefly: Antiproliferative activity against human U87MG cells after 72 hrs in presence of piperlongumine by MTT assay. Format: functional, cell-based, U-87MG ATCC. In a few lines:
as §1

In data set [11] the test system is K562. Kind of data set: Antiproliferative activity against human K562 cells after 72 hrs in presence of piperlongumine by MTT assay. Format: functional, cell-based. As to conditions: K562, 72 h. In a few lines: as §1

Structures are written as SMILES. In brackets after ≈: the same amount, converted by molar mass.

In general, solubility refers to the concentration that dissolves in the medium under given conditions. A lower solubility goes with a poorly soluble substance. One may read the IC50 as the concentration that gives 50% inhibition.

As to `Cc1nc(C)c(/C=C/C(=O)N2CCC=C(I)C2=O)nc1C`, in data set [1], the solubility amounted to 0.0145 mg/mL (≈ 36.5 µM). Further, the IC50 in the data set with A549 [2] is 3.19 µM; with U-87 MG [3], 7.26 µM; in the data set with K562 [4], 0.64 µM; with HCT-116 [6], 0.76 µM. In [5], this molecule returned a solubility at 8 h of 0.0499 mg/mL (≈ 125 µM).
Consider `Cc1nc(C)c(/C=C/C(=O)N2CCCCC2=O)nc1C`, for which the IC50 in the data set with A549 [2], with U-87 MG [3], in the data set with K562 [4] and in the data set on HCT-116 [6] was greater than 50 µM throughout.
Take `COC(=O)CSC1CCN(C(=O)/C=C/c2nc(C)c(C)nc2C)C(=O)C1Cl` (configuration not stated): the Drug metabolism result in data set [7] was “Metabolite detected”.
For the molecule `Cc1nc(C)c(C)nc1C` [LIGUSTRAZINE], the IC50 in the data set on A549 [8] is 15.2 µM; with HCT-116 [9], 8.17 µM; with U-87 MG [10], 16.1 µM; in the data set with K562 [11], 5.09 µM.
In the case of `Cc1nc(C)c(/C=C/C(=O)N2CCC=CC2=O)nc1C`, the concentration in solution in [1] (solubility) came to 0.0426 mg/mL (≈ 157 µM). For the same molecule, the IC50 with A549 [2] is 4.86 µM; in the data set with U-87 MG [3] it was 8.73 µM; in the data set on K562 [4], 1.13 µM; in the data set on HCT-116 [6], 1.67 µM. This molecule also yielded a solubility at 8 h in [5] of 0.328 mg/mL (≈ 1210 µM).
The molecule `Cc1nc(C)c(/C=C/C(=O)N2CCC=C(Br)C2=O)nc1C` displayed a solubility in [1] of 0.0202 mg/mL (≈ 57.6 µM). The IC50 in the data set with A549 [2] turned out to be 2.48 µM; in the data set on U-87 MG [3], 4.28 µM; with K562 [4], 0.48 µM; in the data set with HCT-116 [6], 0.46 µM. In data set [5], this molecule showed a solubility at 8 h of 0.0673 mg/mL (≈ 192 µM).

For the origin of these results see ChEMBL document CHEMBL4033788, “Novel Ligustrazine-Based Analogs of Piperlongumine Potently Suppress Proliferation and Metastasis of Colorectal Cancer Cells in Vitro and in Vivo” (J Med Chem, 2018).
